Screens (PubChem)
Most compounds without a hit are left out; they make up all but 2.1% or so of the library.
Efflux pump mplx: inhibitors of Candida antifungal efflux pumps expressed in yeast; AID 485275; inhibition, % at 10 µM; actives 0.44% (n = 330,000); S. cerevisiae Candida pump triplex, Nile Red efflux;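 active = plate passing quality check with inhibition over a set limit, or well fluorescence over plate mean plus 4 SD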;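 note: Nile Red retained in pooled yeast measured as flow cytometry median fluorescence; higher means more Nile Red kept so more efflux inhibition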
Mot1-301 SUMO: SUMOylation pathway inhibition by Mot1-301 growth rescue | S. cerevisiae Mot1-301 growth rescue, ATP luminescence, 38.5C; percent above DMSO median, 100 means doubled | growth rescue, % at 18.8 µM | actives 1% (n = 320,000);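 active = every valid replicate shows activation above 250% relative to neutral control wells; inactive = the rest, any valid replicate at or below 250%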
ARNT-TACC3 inh: disrupts binding between human ARNT and TACC3 | Q9Y6A5 | AlphaScreen His-ARNT PAS-B/GST-TACC3 binding, luminescence; TACC3 fragment carries E629A point mutation | inhibition, % at 9.99 µM | actives 0.66% (n = 390,000) | AID 623870;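 active = mean inhibition of replicates at least 50% and at least half of replicates each reaching 50%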
RTF Ca sens act: increases calcium sensitivity of human cardiac regulated thin filaments | actives 0.24% (n = 340,000) | IANBD-labeled TnC RTF fluorescence at EC20 calcium; 0% EC20 calcium, 100% full calcium | activation, % at 7.2 µM;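 active = activation above the mean over all tested compounds plus 3 SD, cut at about 30% in these data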;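 note: rise in fluorescence read as greater calcium sensitivity of cardiac thin filaments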
Cardiac RTF inh: cardiac RTF calcium desensitization; P19429+P45379; IANBD-labeled cardiac RTF, Ca2+ fluorescence; inhibition, % at 7.15 µM; actives 0.12% (n = 340,000); AID 493244;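 active = inhibition above the mean inhibition of all tested compounds plus 3 SD, cut at about 17% in these data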;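 note: assay run at fixed EC70 calcium of 1.6 mM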
UCH37 inh: blocks the human deubiquitinase UCH37 | purified proteasome/UCH37, Ub-AMC cleavage fluorescence | inhibition, % (test concentration not listed) | actives 0.33% (n = 330,000);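 active = mean inhibition over replicate wells above about 20%, limit read from the data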
Target sequence (Q9Y5K5 whole entry, looked up): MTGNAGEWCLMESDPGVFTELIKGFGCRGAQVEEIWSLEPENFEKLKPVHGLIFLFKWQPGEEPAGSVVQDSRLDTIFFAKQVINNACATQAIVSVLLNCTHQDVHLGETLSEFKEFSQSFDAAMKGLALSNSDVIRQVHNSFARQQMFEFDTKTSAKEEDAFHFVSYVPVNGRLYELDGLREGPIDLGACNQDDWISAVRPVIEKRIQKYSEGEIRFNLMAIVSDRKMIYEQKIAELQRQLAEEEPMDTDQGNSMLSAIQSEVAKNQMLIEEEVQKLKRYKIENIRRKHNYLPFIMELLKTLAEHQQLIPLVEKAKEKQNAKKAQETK
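Material: human UCH37 enzyme supplied as purified proteasome complex. Measure: % inhibition of Ub-AMC cleavage fluorescence. Medium: pH 7.4 Tris-HCl (50 mM) with ovalbumin, ATP-MgCl2, DTT. Times: 30 min preincubation with enzyme, 25 min cleavage at room temperature. Detection: AMC fluorescence intensity at 355/460 nm.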
Yeast cmpd fluor: counter-screen for efflux pump inhibitors: compound fluorescence | shares compounds with Efflux pump mplx | S. cerevisiae AD/pABC3, flow cytometry | fluorescence ratio to DMSO, % at 10 µM | actives 4% (n = 1,700);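 active = fluorescence ratio to DMSO above its plate's cutoff, the plate mean ratio plus 5 SD, cut at about 210% in these data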;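 note: unstained yeast with no Nile Red so the signal is compound autofluorescence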
Mdr1 pump inh: Candida Mdr1 efflux pump inhibition | shares compounds with Efflux pump mplx | S. cerevisiae AD/CaMDR1, Nile Red efflux, flow cytometry | inhibition, % at 10 µM | actives 1% (n = 1,700) | AID 588518; in the data active = inhibition above about 26%;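 note: higher means more Nile Red retained so more efflux inhibition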
Cdr2 pump inh: inhibitors of Candida albicans Cdr2 efflux pump | shares compounds with Efflux pump mplx | S. cerevisiae AD/CaCDR2, Nile Red retention, flow cytometry | Nile Red retention ratio vs DMSO, % at 10 µM | actives 4% (n = 1,700) | AID 588520; in the data active = Nile Red retention ratio vs DMSO above about 190%;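 note: higher ratio means more blocking of Cdr2 efflux of the dye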
CaCdr1 efflux inh: inhibitors of Candida albicans Cdr1 efflux pump. inhibition, % at 10 µM. S. cerevisiae AD/CaCDR1, Nile Red efflux, flow cytometry. shares compounds with Efflux pump mplx. actives 1% (n = 1,700);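 active = inhibition above the screen-wide mean plus twice its standard deviation, cut at about 32% in these data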
Hits are given with their value; 0 = inactive; - = no result shown.

SMILES	Efflux pump mplx	Mot1-301 SUMO	ARNT-TACC3 inh	RTF Ca sens act	Cardiac RTF inh	UCH37 inh	Yeast cmpd fluor	Mdr1 pump inh	Cdr2 pump inh	CaCdr1 efflux inh
Cc1nnc(C)n1N=Cc1cccc([N+](=O)[O-])c1	-	-	-	-	-	0	-	-	-	-
O=C(NCCCN1CCOCC1)c1cccc(S(=O)(=O)N2CCOCC2)c1	106	0	0	0	0	0	0	0	0	0
Cn1c(-c2ccccc2)cnc1SCC(=O)N1CCCc2ccccc21	15	0	0	0	0	0	0	0	0	0
NC(=O)NCCC1=CCCCC1	0	0	0	0	0	0	-	-	-	-
Cc1cc2ccccc2n2c(SCC(=O)Nc3ccc(S(=O)(=O)N4CCC(C)CC4)cc3)nnc12	6.8	0	0	0	0	0	0	0	0	0
O=C1C2C3C=CC(CC3)C2C(=O)N1N=Cc1c[nH]c2ccccc12 (centres undefined)	-	-	-	-	-	0	-	-	-	-
CCC(C)=NNc1cccc([N+](=O)[O-])c1	-	-	-	-	-	0	-	-	-	-
COc1ccc(-c2cc(C(F)(F)F)n3nc(C(=O)N(C)Cc4ccccc4)cc3n2)cc1OC	1.4	0	0	0	0	0	0	0	0	0
CS(=O)(=O)Nc1ccc(C(=O)Nc2ccc3c(c2)OCCO3)cc1	9.0	0	0	0	0	0	0	0	0	0
CC(=NNC(=O)C(N)=O)c1ccc2c(c1)OCCO2	-	-	-	-	-	0	-	-	-	-
O=C(Nc1nccs1)c1ccc(N2C(=O)[C@@H]3[C@H](C2=O)[C@H]2C=C[C@@H]3C2)cc1	0	0	0	0	0	0	-	-	-	-
COCCNC(=O)CC(c1ccccc1)c1ccccc1	0	0	0	0	0	0	-	-	-	-
CC(C)Cn1c(=O)c2ccccc2c2ccccc2c1=O	0	0	0	0	0	0	-	-	-	-
COc1nc(N/N=C/c2ccc(-c3ccccc3[N+](=O)[O-])o2)nc(N2CCOCC2)n1	16	0	0	0	0	-	0	0	0	0
O=C(Oc1c(-c2ccccc2)c(=O)n2c3c(cccc13)CC2)c1cccc([N+](=O)[O-])c1	0.6	0	0	-	-	-	0	0	0	0
COc1ccccc1CNC(=O)COC(=O)c1ccc([N+](=O)[O-])o1	0	0	0	0	0	0	-	-	-	-
COc1ccc(-c2nc3ccccc3c(=O)n2CCOc2cc(C)ccc2C)cc1	0.7	0	0	0	0	0	0	0	0	0
CNC(=S)N1CCc2cc(OC)c(OC)cc2C1	0	0	0	0	0	0	0	0	0	0
c1cc2c(cc1C1CCCCC1)c1c3n2CCCNC3CCC1 (centres undefined)	95.4	-	0	0	0	0	0	0	0	0
COC(=O)c1ccc(Cl)c(NC(=O)CN(c2ccc(OC)cc2)S(=O)(=O)c2ccccc2)c1	0	0	0	0	0	0	-	-	-	-
CCOC(=O)C1=C(C)NC2=C(C(=O)CC(c3cccs3)C2)C1c1cccs1 (centres undefined)	0	0	0	0	0	0	-	-	-	-
Cn1c(-c2ccccc2O)cc2ccccc21	0.2	0	0	0	0	0	0	0	0	0
Cc1cc(C=NNC(=O)c2cccc([N+](=O)[O-])c2)c(C)n1-c1ccc(Cl)cc1Cl	-	-	-	-	-	0	-	-	-	-
O=C(NN=Cc1ccncc1)c1nc(-c2ccccc2)n2c1CCCCC2	-	-	-	-	-	0	-	-	-	-
O=C(Nc1ccc2c(c1)OCCO2)c1ccccc1	0	0	0	0	0	0	-	-	-	-
SMILES	Efflux pump mplx	Mot1-301 SUMO	ARNT-TACC3 inh	RTF Ca sens act	Cardiac RTF inh	UCH37 inh	Yeast cmpd fluor	Mdr1 pump inh	Cdr2 pump inh	CaCdr1 efflux inh
COc1ccccc1Nc1nc(C)cc(C)c1C(N)=O	0	0	-	0	0	0	-	-	-	-
COC(=O)c1cccc(-n2nnnc2SCC(=O)Nc2nc3c(s2)CCCC3)c1	1.5	-	0	0	0	0	0	0	0	0
C[C@H]1CN([C@@H](C)CO)S(=O)(=O)c2ccc(C3=CCCC3)cc2O[C@@H]1CN(C)Cc1ccccn1	-	-	0	-	-	-	-	-	-	-
CC1=C(C)C(c2ccccc2)NC(=S)N1 (centres undefined)	5.5	0	0	0	0	0	0	0	0	0
O=[N+]([O-])c1ccc(C=NNc2nc(N3CCCCC3)nc(N3CCCCC3)n2)cc1	-	-	-	-	-	0	-	-	-	-
O=Cc1cn(CC(=O)Nc2ccc3c(c2)OCO3)c2ccccc12	1.1	0	0	0	0	0	0	0	0	0
Cc1ccc(-n2c(SCC(=O)NN=Cc3ccccc3C(=O)O)nnc2-c2ccccc2)cc1	-	-	-	-	-	0	-	-	-	-
COc1cc(NC(=O)CCNS(=O)(=O)c2ccc3c(c2)CCC(=O)N3)cc(OC)c1	12.6	0	0	0	0	0	0	0	0	0
Cc1ccc(-c2cc(-c3nnc(SCC(=O)NCC(C)C)n3N)c3ccccc3n2)cc1	0	0	0	0	0	0	-	-	-	-
Cc1cc(NC(=O)COc2cccc3cccnc23)no1	-	-	-	-	-	0	-	-	-	-
O=C1CS/C(=N/N=Cc2cccs2)N1	-	-	-	-	-	0	-	-	-	-
O=c1c2ccccc2c(/C=N/c2ncn[nH]2)c(O)n1Cc1ccccc1	0	0	0	0	0	0	-	-	-	-
CC(CCc1ccccc1)=NNC(=O)CC(=O)NCCc1ccccc1	-	-	-	-	-	0	-	-	-	-
O=C(NN=Cc1ccco1)c1cc(-c2ccccc2)n[nH]1	-	-	-	-	-	0	-	-	-	-
Cc1oc(C=NNC(=O)CN(c2ccccc2Br)S(C)(=O)=O)cc1Br	-	-	-	-	-	0	-	-	-	-
COc1ccc(C=NNC(=O)CNC(=O)c2ccc(S(=O)(=O)N3CCOCC3)cc2)c(OC)c1	-	-	-	-	-	0	-	-	-	-
CC(CCc1oc2ccccc2c1-c1ccc(C)o1)=NO	-	-	-	-	-	0	-	-	-	-
O=C(CSc1nc(-c2ccccc2)nc2ccc(F)cc12)Nc1ccc(C(=O)O)cc1	0	0	0	0	0	0	-	-	-	-
CCCCC(CC)Cn1c(O)c(/C=C2\C=NN=C2c2ccccc2)sc1=S (centres undefined)	8.3	0	0	0	0	0	0	0	0	0
Cc1ccc(C(=O)OCC(=O)NCC2COc3ccccc3O2)cc1 (centres undefined)	0.9	0	0	0	0	-	0	0	0	0
CCCCCc1cc(=O)oc2c(C(CCN3CCCC(C)C3)c3ccc(N(C)C)cc3)c(OC)cc(OC)c12 (centres undefined)	1.0	0	0	0	0	0	0	0	0	0
Cn1cccc1C=NNC(=O)C1COc2ccccc2O1 (centres undefined)	-	-	-	-	-	0	-	-	-	-
